The values that follow come from PubChem BioAssay.

The inhibition is the relative decrease from the control value, in per cent.

Assay [1] is described as follows: inhibitors of TNFa-induced NFkB p65 translocation, primary screen, imaging, HUVEC, MLSMR starter and 10KST1 sets (AID 438;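 active means inhibition above 20% together with a positive visual image hit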;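 further: compound added about 3h40 before a 20 min TNFalpha stimulation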;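 on inhibition: signal is the nuclear over cytoplasmic p65 intensity ratio per well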). The note with it: HUVEC TNFa-induced p65 nuclear translocation; cell count: measured here: nuclei count (cytotoxicity indicator), at 2.08 µM; inhibition: at 2 µM, stronger effect = higher value, 0% TNFa-plus-vehicle, 100% no-TNFa wells.
The nature of assay [2]: inhibitors of mutant huntingtin aggregation, primary screen, imaging, exon1htt(103Q)mCFP cells, high-content imaging (AID 483;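 active means visual image review flags a hit and inhibition of aggregation exceeds 20%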;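 further: compound exposure lasted 3 days before fixation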;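 on nuclei count: percent of the per-plate median nuclei count of sample wells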). The following applies: exon1htt(103Q)mCFP cell line, aggregate imaging, at 2 µM; inhibition of aggregation: stronger effect = higher value; nuclei count: measured here: cell count, toxicity.
The nature of assay [3]: inhibitors of E-selectin induction by TNFa, primary screen, imaging, HUVEC, immunofluorescence, MLSMR starter and 10KST1 sets (AID 487;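 active means visually confirmed hit in the image check and inhibition above 20%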;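 on inhibition: signal is fraction of cell area covered by stained E-selectin grains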;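 on nuclei count: 100% = median nuclei count of all wells on the same plate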). The note with it: HUVEC TNFalpha-induced E-selectin immunofluorescence imaging, at 2 µM; inhibition: stronger effect = higher value; nuclei count: measured here: cell number, toxicity.
Assay [4] concerns the target Voltage-gated potassium channel subunit beta-2 (Rattus norvegicus) (UniProt P62483). Put plainly: KvBeta enzyme negative modulators, primary screen, biochemical, NADPH fluorescence (AID 622;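 active means fluorescence slope higher than the sample average by over 3 SD, cut at about -0.22 in these data, passing the limit was not always enough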;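 further: slope of raw intensity against log time taken from 70 to 1610 s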). The note with it: recombinant KvBeta, 4-cyanobenzaldehyde reduction, at 10 µM, stronger effect = higher value.
The target is the same in assay [5]. The assay can be described thus: KvBeta positive modulators, primary screen, biochemical, NADPH fluorescence (AID 623;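 active means NADPH fluorescence slope more negative than the mean of all samples by about 3 SD, 99.7% confidence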;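 further: fluorescence intensity change per second fitted from 20 to 320 s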). The note with it: Recombinant KvBeta, NADPH fluorescence decrease slope, 10 min; at 10 µM; stronger effect = lower value.
Assay [6] addresses Muscarinic acetylcholine receptor M4 (Homo sapiens) (UniProt P08173). The assay can be described thus: compounds altering M4/GIRK thallium flux, either direction, primary screen, M4 allosteric agonist project, cell-based, HEK293 M4/GIRK, BTC-AM (AID 625;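 active means fluorescence slope after compound addition differing from the mean of all tested samples at 99.7% confidence, mostly higher but some lower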;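 further: thallium influx through GIRK channels coupled to M4 in HEK293 cells with BTC-AM dye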). The note with it: at 10 µM, actives lie on both sides. A digest of the protocol:
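Assay system: HEK293 cells with M4 receptor and GIRK channels / Controls: carbachol and DMSO controls / Schedule: 1 h dye loading, 2 min kinetic read / Technique: kinetic fluorescence with BTC-AM dye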

Assay [7] in a line: inhibitors of Sendai virus-induced IRF3 signaling, primary screen, TLR/RLR signaling modifier project, cell-based, Sendai virus stimulus, luciferase, 10K MLSCN set (AID 602276;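 active means inhibition at or above 50% at 10 µM; inactive means inhibition below 50%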;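 further: firefly luciferase from ISG56 promoter only with Renilla not read in this screen; 0% = Sendai virus plus DMSO and 100% = medium plus DMSO without virus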). The note with it: HEK293 RL24 IRF3 luciferase reporter, at 10 µM, stronger effect = higher value. For orientation: Reporter assays use an easily measured gene product as a stand-in for the process of interest.
A short description of assay [8]: inhibitors of poly I:C-induced TLR3 signaling, primary screen, cell-based, poly I:C stimulus, luciferase, 10K MLSCN set (AID 602277). The note with it: HEK293-TLR3 RL24 IRF3 luciferase reporter, at 10 µM, stronger effect = higher value.

The source made the active and inactive calls.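 How the source made its calls, unless noted: active means inhibition of the reporter signal at or above 50%; inactive means inhibition below 50%.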

Muscarinic acetylcholine receptor M4 (Homo sapiens), sequence (P08173 whole entry, looked up): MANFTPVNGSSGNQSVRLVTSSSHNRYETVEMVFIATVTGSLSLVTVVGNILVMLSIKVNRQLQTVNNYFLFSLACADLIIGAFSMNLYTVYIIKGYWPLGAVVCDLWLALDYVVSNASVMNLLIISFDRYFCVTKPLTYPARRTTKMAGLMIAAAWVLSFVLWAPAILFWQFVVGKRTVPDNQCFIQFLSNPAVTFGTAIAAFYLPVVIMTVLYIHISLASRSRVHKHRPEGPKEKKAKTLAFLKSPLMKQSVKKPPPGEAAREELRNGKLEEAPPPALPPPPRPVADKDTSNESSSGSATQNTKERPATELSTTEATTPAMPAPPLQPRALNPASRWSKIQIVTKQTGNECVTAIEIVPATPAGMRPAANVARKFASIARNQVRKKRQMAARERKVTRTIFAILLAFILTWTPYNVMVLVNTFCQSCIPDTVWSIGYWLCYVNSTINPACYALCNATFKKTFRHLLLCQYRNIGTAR
Voltage-gated potassium channel subunit beta-2 (Rattus norvegicus), sequence (P62483 whole entry, looked up): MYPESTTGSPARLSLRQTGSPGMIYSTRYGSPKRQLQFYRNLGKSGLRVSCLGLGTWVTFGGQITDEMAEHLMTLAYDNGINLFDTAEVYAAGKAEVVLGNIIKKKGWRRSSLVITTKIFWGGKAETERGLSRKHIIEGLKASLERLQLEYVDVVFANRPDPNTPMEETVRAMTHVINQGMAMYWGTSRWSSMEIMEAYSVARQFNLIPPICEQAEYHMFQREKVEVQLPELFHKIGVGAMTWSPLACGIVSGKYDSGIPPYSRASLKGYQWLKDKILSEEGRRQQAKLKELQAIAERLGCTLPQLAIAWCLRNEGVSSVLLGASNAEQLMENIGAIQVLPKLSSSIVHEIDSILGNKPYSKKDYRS

Consider `O=C(CCNC(=O)Cn1ccc2ccccc2c1=O)NCCN1CCc2ccccc2C1`, for which, in assay [1], the cell count was 337. Further, the inhibition in assay [1] is 0.5% (inactive); in assay [3], -26.8% (inactive); in assay [7], -3.36% (inactive); in assay [8] it was 11.4% (inactive). Moreover, in assay [2], the inhibition of aggregation was 16.2% (inactive). Besides, the nuclei count in assay [2] is 77.2%; in assay [3] it was 111%. Moreover, the fluorescence slope in assay [4] is -0.474 (inactive); in assay [6], 0.00569 (inactive). In addition, in assay [5], the NADPH fluorescence slope is -0.000226 (inactive).
For `O=C(c1cccc(Cl)c1)N1CCN(Cc2ccncc2)CC1`, the cell count in assay [1] is 702. The inhibition was 3.1% (inactive) in assay [1], -87.8% (inactive) in assay [3], 3.71% (inactive) in assay [7] and 7.08% (inactive) in assay [8]. Moreover, the inhibition of aggregation in assay [2] was 1.7% (inactive). Besides, the nuclei count in assay [2] came out at 106%; in assay [3], 109%. Also, the fluorescence slope in assay [4] is -0.537 (inactive); in assay [6], 0.00543 (inactive). Moreover, the NADPH fluorescence slope in assay [5] is 0.000145 (inactive).
For `CCOC(=O)N1CCN(c2cc3nccnc3cc2F)CC1`, the cell count in assay [1] came out at 412. For the same compound, the inhibition in assay [1] is 3.1% (inactive); in assay [3] it was -54.5% (inactive); in assay [7], 10.4% (inactive); in assay [8], -18.8% (inactive). The inhibition of aggregation in assay [2] is -5.3% (inactive). Besides, the results for the nuclei count in assay [2] and in assay [3] were 113% and 111%, respectively. The fluorescence slope in assay [4] was -0.173 (inactive); in assay [6] it was 0.00552 (inactive). The NADPH fluorescence slope in assay [5] was -4.3e-05 (inactive).
Turning to `O=C(Nc1ccccc1)N1C(=O)C2(OCCO2)c2ccccc21`, in assay [1], the cell count worked out at 397. Further, the inhibition in assay [1] was 6.5% (inactive); in assay [3], -75.2% (inactive); in assay [7], 14.1% (inactive); in assay [8], 7.78% (inactive). Besides, in assay [2], the inhibition of aggregation is -15.7% (inactive). For the same compound, the figures for the nuclei count in assay [2] and in assay [3] were 91.7% and 105%, respectively. For the same compound, the fluorescence slope in assay [4] is -0.542 (inactive); in assay [6], 0.00486 (inactive). Moreover, the NADPH fluorescence slope in assay [5] is -0.000137 (inactive).
For the compound `Cc1cc(/N=C/N(C)C)on1`, in assay [1], the cell count was found to be 522. The inhibition in assay [1] is 1.5% (inactive); in assay [3] it was -19.3% (inactive); in assay [7], 19% (inactive); in assay [8], 16% (inactive). For the same compound, the inhibition of aggregation in assay [2] is 3.5% (inactive). In addition, the nuclei count in assay [2] and in assay [3] was 104% each time. In addition, the values for the fluorescence slope in assay [4] and in assay [6] were -0.586 (inactive) and 0.00679 (inactive), respectively. For the same compound, the NADPH fluorescence slope in assay [5] was -4.7e-05 (inactive).
In the case of `CCN(Cc1nc2cc(OC)c(OC)cc2c(=O)[nH]1)C(=O)c1ccc(S(=O)(=O)N(C)C)cc1`, in assay [1], the cell count is 311. The inhibition was 11.1% (inactive) in assay [1], 14.8% (inactive) in assay [3], 13.8% (inactive) in assay [7] and 28.7% (inactive) in assay [8]. In addition, the inhibition of aggregation in assay [2] was -0.9% (inactive). The nuclei count is 119% in assay [2] and 89.6% in assay [3]. The fluorescence slope in assay [4] was -0.399 (inactive); in assay [6], 0.00948 (inactive). In assay [5], the NADPH fluorescence slope was -0.000108 (inactive).
Take `CC(C)C(=O)Nc1cccc(NC(=O)c2cccnc2)c1`: in assay [1], the cell count is 311. In addition, the inhibition in assay [1] is 7.2% (inactive); in assay [3] it was -167% (inactive); in assay [7], -7.88% (inactive); in assay [8] it was -11.4% (inactive). For the same compound, the inhibition of aggregation in assay [2] is -20.9% (inactive). For the same compound, the nuclei count in assay [2] amounted to 95.6%; in assay [3], 104%. The figures for the fluorescence slope in assay [4] and in assay [6] were -0.611 (inactive) and 0.00325 (inactive), respectively. Besides, the NADPH fluorescence slope in assay [5] is 7.6e-06 (inactive).
With `CCOC(=O)C1CCCN(C(=O)c2cccs2)C1` (centres undefined), the cell count in assay [1] was 330. In addition, the inhibition in assay [1] is 3.3% (inactive); in assay [3] it was 22% (inactive); in assay [7], 12.8% (inactive); in assay [8], 3.43% (inactive). Further, in assay [2], the inhibition of aggregation is 13.3% (inactive). Moreover, the nuclei count in assay [2] was 110%; in assay [3], 104%. The values for the fluorescence slope in assay [4] and in assay [6] were -0.456 (inactive) and 0.0055 (inactive), respectively. The NADPH fluorescence slope in assay [5] is -5e-05 (inactive).
Regarding `O=C(N1CCOCC1)N1CCC(NC(=O)C23CC4CC(CC(C4)C2)C3)CC1`, in assay [1], the cell count stood at 363. The inhibition was 9.1% (inactive) in assay [1], -15.5% (inactive) in assay [3], 15.6% (inactive) in assay [7] and 21.8% (inactive) in assay [8]. Further, the inhibition of aggregation in assay [2] was -0.3% (inactive). Besides, the results for the nuclei count in assay [2] and in assay [3] were 99% and 81.8%, respectively. In addition, the figures for the fluorescence slope in assay [4] and in assay [6] were -0.55 (inactive) and 0.00404 (inactive), respectively. The NADPH fluorescence slope in assay [5] was -4e-05 (inactive).
On to `CC(OC(=O)c1cccc(NS(C)(=O)=O)c1)C(=O)Nc1ccc(N2CCOCC2)cc1` (centres undefined), for which the cell count in assay [1] amounted to 415. Besides, the inhibition in assay [1] was -11.6% (inactive); in assay [3], -52.8% (inactive); in assay [7], 16.6% (inactive); in assay [8], -7.05% (inactive). Further, the inhibition of aggregation in assay [2] is -32.5% (inactive). The figures for the nuclei count in assay [2] and in assay [3] were 101% and 148%, respectively. Moreover, the fluorescence slope was -0.559 (inactive) in assay [4] and 0.0061 (inactive) in assay [6]. In assay [5], the NADPH fluorescence slope is -3.1e-05 (inactive).
With `CSc1cccc(NC(=O)C2CCCN2S(=O)(=O)c2ccc3c(c2)CCC(=O)N3)c1` (centres undefined), in assay [1], the cell count was 571. For the same compound, the inhibition in assay [1] is -6.9% (inactive); in assay [3], -72.3% (inactive); in assay [7], 4.83% (inactive); in assay [8], 8.19% (inactive). Further, the inhibition of aggregation in assay [2] is -43.4% (inactive). Besides, the nuclei count is 99.9% in assay [2] and 108% in assay [3]. In addition, the fluorescence slope in assay [4] was -0.456 (inactive); in assay [6], 0.00486 (inactive). Also, the NADPH fluorescence slope in assay [5] was 4.1e-06 (inactive).
For the compound `Cn1cccc1-c1cc(C(=O)O)[nH]n1`, the cell count in assay [1] came to 825. Further, the inhibition in assay [1] is -8.7% (inactive); in assay [3], -57.9% (inactive); in assay [7], 15.5% (inactive); in assay [8], 15.9% (inactive). In addition, the inhibition of aggregation in assay [2] is 7.8% (inactive). Also, the nuclei count in assay [2] is 56.8%; in assay [3] it was 139%. For the same compound, the fluorescence slope in assay [4] was -0.465 (inactive); in assay [6], 0.00382 (inactive). Besides, the NADPH fluorescence slope in assay [5] is -0.000188 (inactive).
Consider `CCCCN(c1ccccc1)S(=O)(=O)c1ccc2c(c1)CCN2C(=O)CCC(=O)O`, for which the cell count in assay [1] was 648. The inhibition in assay [1] was 1.3% (inactive); in assay [3] it was -65.5% (inactive); in assay [7], 22.6% (inactive); in assay [8] it was 99.4% (active). In assay [2], the inhibition of aggregation is 7.8% (inactive). The nuclei count is 112% in assay [2] and 117% in assay [3]. In addition, the fluorescence slope is -0.526 (inactive) in assay [4] and 0.00543 (inactive) in assay [6]. The NADPH fluorescence slope in assay [5] was 5.3e-05 (inactive).
As for `O=C(Nc1nc(-c2ccc(S(=O)(=O)N3CCCCCC3)cc2)cs1)c1cccs1`, in assay [1], the cell count came out at 368. Also, the inhibition in assay [1] was 15% (inactive); in assay [3] it was -30.6% (inactive); in assay [7] it was 10.4% (inactive); in assay [8], 3.6% (inactive). Moreover, the inhibition of aggregation in assay [2] is -6.4% (inactive). Moreover, the nuclei count in assay [2] stood at 115%; in assay [3] it was 122%. Also, the fluorescence slope in assay [4] was -0.53 (inactive); in assay [6], 0.0134 (active). Moreover, the NADPH fluorescence slope in assay [5] is -2.4e-05 (inactive).
